Screening results as filed in PubChem BioAssay.
TLR4-MyD88 BLA: inhibitors of TLR4-MyD88 association in cells, primary screen, cell-based, HeLa CL3-4, BLA complementation, FRET ratio; Toll-like receptor 4 (Homo sapiens) + Myeloid differentiation primary response protein …; HeLa CL3-4 TLR4/MyD88 BLA complementation; inhibition, % at 8.4 µM; 200,000 compounds, 0.18% hits; in the data active = inhibition above about 25%;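 also: 0% = vehicle and 100% = reference inhibitor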
TLR9-MyD88 inh: inhibitors of TLR9-MyD88 association in cells, primary screen, cell-based, CHO, BLA complementation, fluorescence; CCF4 FRET ratio; Toll-like receptor 9 (Homo sapiens) + Myeloid differentiation primary response protein …; 340,000 compounds, 0.21% hits; inhibition, % at 4.98 µM;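 active = inhibition above the mean over all tested compounds plus 3 SD, cut at about 21% in these data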;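 also: 0% = DMSO only wells and 100% = clavulanate BLA inhibitor control wells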
MC4R barr agon: MC4R agonists recruiting beta-arrestin, primary screen, cell-based, luminescence, agonist arm of biased-ligand search; AID 540308, 2011; activation, % at 8.9 µM; U2OS MC4R beta-arrestin complementation; percent of melanotan II response, DMSO zero; 360,000 compounds, 0.98% hits;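 active = activation above a per-plate cutoff, the mean activation of sample wells on that plate plus 3 SD, cut at about 8% in these data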
MC4R antagonist: MC4R antagonists of cAMP signaling, primary screen, cell-based, TR-FRET, antagonist arm of biased-ligand search. AID 540295, 2011. MC4R-expressing cells, MTII-stimulated cAMP, LANCE TR-FRET. Melanocortin receptor 4 (Homo sapiens), P32245. inhibition, % at 6.5 µM. 360,000 compounds, 0.48% hits;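 active = inhibition above its plate's cutoff, the mean of tested wells on that plate plus 3 SD, cut at about 29% in these data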;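 also: 0% = Melanotan II alone and 100% = Melanotan II plus saturating MCL0020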
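System: U2OS cells stably expressing human melanocortin 4 receptor (MC4R). Reagent: Melanotan II challenge after compound preincubation. Doses: 6.5 µM. Times: 30-min compound, 1-h challenge, 1-h detection, room temperature. Measured by: TR-FRET with Eu-cAMP and labeled anti-cAMP, 671 nm. Replicates: singlicate.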
NOD2-RIPK2 inh: NOD2-RIPK2 binding disruptors in cells, primary screen, fluorescence, CHO cells, BLA complementation; 360,000 compounds, 0.38% hits; CCF4 ratio; AID 624267, 2012; inhibition, % at 4.98 µM; in the data active = inhibition above about 21%;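 also: 0% = vehicle only and 100% = reference blocker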
An asterisk follows results filed as active; · = not tested or not shown; ! = not confirmed by another sample. This is a sample that favours compounds with a hit; in the whole collection about 1.8% have one here.

SMILES	TLR4-MyD88 BLA	TLR9-MyD88 inh	MC4R barr agon	MC4R antagonist	NOD2-RIPK2 inh
COc1cc2c(cc1NC(=O)CSc1nnnn1-c1ccccc1)oc1ccccc12	5	2	37*	10	4
COc1ccc(N(C(=O)CCl)C(C(=O)NCCc2ccccc2)c2cccs2)cc1 (centres undefined)	10	3	12*	28	6
O=C(C(=O)N1CCN(c2cccc(Cl)c2)CC1)c1c[nH]c2ccccc12	-20	-7	8.5*	1	18
NC(=O)CSc1nc2scc(-c3ccc(Cl)cc3)c2c(=O)n1Cc1ccccc1	-6	-14	8.7*	13	-7
CC(OC(=O)C1CC(=O)N(Cc2ccccc2)C1)C(=O)Nc1cccc(C#N)c1 (centres undefined)	·	-5	0	19	-10
COc1ccc(-c2cc(C(=O)Nc3cc(C)n(Cc4ccc(Cl)cc4)n3)no2)cc1OC	-7	-8	24*	6	-11
COc1cccc(-n2nnnc2S(C)(=O)=O)c1	7	22*	-3	43*	49*
Cc1cc(C)nc(N2CCCC(C(=O)Nc3cccc(Cl)c3)C2)n1 (centres undefined)	·	1	8.4*	20	6
O=C(COc1ccc2ccccc2c1)Nc1cccnc1Cl	·	-2	8.3*	13	-3
COc1cccc(/C=C/C(=O)OCC(=O)c2ccc3c(c2)NC(=O)CO3)c1	·	-6	8.5*	11	-3
CC1CCN(C(c2cc3cc4c(cc3[nH]c2=O)OCO4)c2nnnn2CC2CCCO2)CC1 (centres undefined)	1	7	-2	-2	-2
O=C(N/N=C/c1ccc2c(c1)OCO2)c1sc2cccc(Cl)c2c1Cl	-6	1	8.3*	3	-2
Oc1ccccc1/C=N/n1c2ccccc2c2ccccc21	18	-13	9.2*	-4	-14
O=S1(=O)CC(N2CCN(CCO)CC2)CN1CCc1ccccc1 (centres undefined)	·	·	·	·	-5
Cc1ccc(-c2noc(CCC(=O)NCCCN3CCN(c4ccc(F)cc4)CC3)n2)cc1	7	6	1	6	-9
O=C(CN1CCCC1)Nc1c(C(=O)C2CC2)oc2ccccc12	·	2	-1	10	-1
O=C(NCc1ccccc1Cl)c1ccc(-c2ccccc2)cc1	-4	6	9.3*	5	8
COc1cc(NC(=O)c2ccno2)cc(C(=O)Nc2cccc(C(F)(F)F)c2)c1	·	5	-2	4	-16
COc1ccc(-c2noc(=O)n2Cc2ccccc2F)cc1	·	12	-2	-2	-4
COc1ccc(C2=CC3=C(Br)C(=O)C(C)(O)C(=O)C3=CO2)cc1 (centres undefined)	·	1	1	35*	8
O=C(CCl)N(CCc1ccccc1)CCc1ccccc1	·	5	8.3*	5	4
COc1cc(NC(=O)c2ccc(N)nc2)cc(C(=O)Nc2cccc(C(F)(F)F)c2)c1	·	2	-1	13	2
Cc1cccc(NC(=O)COC(=O)CN2CCCCCC2=O)c1C	·	2	-1	3	-5
Cc1ccccc1SCC(=O)OCC(=O)NCCNC(=O)COC(=O)CSc1ccccc1C	·	5	0	11	-10
COc1ccccc1C(CCNCc1ccccc1)c1ccc(OC(C)C)cc1 (centres undefined)	·	-5	9.0*	11	3
SMILES	TLR4-MyD88 BLA	TLR9-MyD88 inh	MC4R barr agon	MC4R antagonist	NOD2-RIPK2 inh
O=C(NC1CCCCC1)C(c1cccnc1)N(C(=O)CCl)c1cccc(Cl)c1 (centres undefined)	17	-2	13*	4	-4
COc1cccc(-c2cnc3c(NC=O)cc(-c4ccccc4)cn23)c1	·	·	3	-17	-5
Cc1cc(C)cc(OCC(=O)Nc2ccc(N3CCCCC3)cc2)c1	·	-8	8.8*	6	-10
COc1ccc(CCn2c(C)cc(C(=O)CSc3nnnn3-c3ccccc3)c2C)cc1	-8	-4	8.7*	-19	-2
CC(C)c1ccc(OCC(O)CN2CCN(c3ccccc3)CC2)cc1 (centres undefined)	0	-7	8.9*!	-4	-7
CCOc1ccc(CCNS(=O)(=O)c2c(C)nc3sccn3c2=O)cc1OCC	·	·	-1	14	-1
